Measured values taken from ChEMBL document CHEMBL5214897, “Modular Design of Membrane-Active Antibiotics: From Macromolecular Antimicrobials to Small Scorpionlike Peptidomimetics” (J Med Chem, 2021).
Converted amounts (≈) assume the structure as drawn. The source made the active and inactive calls. The rule behind the calls is not given here.

Experiments:
[1] = Hemolytic activity in human RBC assessed as hemolysis incubated for 1 hr by microplate reader assay; type: toxicity, cell-based, Erythrocyte; details: human red blood cells (erythrocytes)
How it was run: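 Fresh human erythrocytes washed in 1× PBS (700 g, 10 min), made to 5% suspension, mixed 1:1 with compound (250 to 1.95 µg/mL), 37 °C for 1 h. After centrifugation, supernatant diluted in PBS and A540 read; 2% Triton-100 = 100%, PBS = 0%; HC50 derived from % hemolysis.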

[2] = system: Staphylococcus aureus; experiment: Antibacterial activity against methicillin-resistant Staphylococcus aureus assessed as bacterial growth inhibition incubated for 16 hrs by microplate reader assay; type: functional
How it was run: (§1)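 Strains grown in TSB at 37 °C for 16 h with shaking, subcultured 6 h to mid-log. 10^6 CFU/mL bacteria mixed 1:1 with compound over 0.75 to 25 μg/mL. Incubated at 37 °C for 16 h; MIC read on a microplate reader.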

[3] = system: Pseudomonas aeruginosa; experiment: Antibacterial activity against Pseudomonas aeruginosa assessed as bacterial growth inhibition incubated for 16 hrs by microplate reader assay; type: functional
How it was run: (§2)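 Strains E. coli ATCC 25922, K. pneumoniae ATCC 13383, P. aeruginosa ATCC 27853 grown in TSB at 37 °C for 16 h with shaking, subcultured 6 h to mid-log.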

[4] = system: Escherichia coli; experiment: Antibacterial activity against Escherichia coli assessed as bacterial growth inhibition incubated for 16 hrs by microplate reader assay; type: functional; how it was run: as §2
[5] = system: Staphylococcus epidermidis; experiment: Antibacterial activity against methicillin-resistant Staphylococcus epidermidis assessed as bacterial growth inhibition incubated for 16 hrs by microplate reader assay; type: functional; how it was run: as §1
[6] = Therapeutic index, ratio of HC50 for Hemolytic activity in human RBC to MIC for Antibacterial activity against methicillin-resistant Staphylococcus aureus; type: toxicity
[7] = system: Enterococcus faecalis; experiment: Antibacterial activity against vancomycin-resistant Enterococcus faecalis assessed as bacterial growth inhibition incubated for 16 hrs by microplate reader assay; type: functional; how it was run: as §1
[8] = system: Klebsiella pneumoniae; experiment: Antibacterial activity against Klebsiella pneumoniae assessed as bacterial growth inhibition incubated for 16 hrs by microplate reader assay; type: functional; how it was run: as §2
[9] = system: Staphylococcus aureus; experiment: Antibacterial activity in ICR mouse infected with methicillin-resistant Staphylococcus aureus assessed as reduction in TNF-alpha level at 5 mg/ml,sc measured after 48 hrs by ELISA assay; type: functional, organism-based
How it was run: (§3)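 Female ICR mice (16–20 g), anaesthetised and dorsum shaved. Subcutaneous abscess made with 100 μL MRSA at 1×10^8 CFU/mL. After 30 min, 100 μL of compound in sterile PBS (0.5 or 5 mg/mL) injected into the infection site; PBS controls. At 48 h: skin imaged, abscess bacteria plate-counted, H&E histology, IL-6 and TNF-α measured in skin homogenate by ELISA.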

[10] = system: Staphylococcus aureus; experiment: Antibacterial activity in ICR mouse infected with methicillin-resistant Staphylococcus aureus assessed as presence of erythema at 5 mg/ml,sc measured after 48 hrs; type: functional, organism-based; how it was run: as §3
[11] = system: Staphylococcus aureus; experiment: Antibacterial activity in ICR mouse infected with methicillin-resistant Staphylococcus aureus assessed as reduction in skin inflammatory cells at 5 mg/ml,sc measured after 48 hrs by H and E staining based analysis; type: functional, organism-based; how it was run: as §3
[12] = system: Staphylococcus aureus; experiment: Antibacterial activity in ICR mouse infected with methicillin-resistant Staphylococcus aureus assessed as reduction in IL-6 level at 5 mg/ml,sc measured after 48 hrs by ELISA assay; type: functional, organism-based; how it was run: as §3
[13] = system: Staphylococcus aureus; experiment: Antibacterial activity in ICR mouse infected with methicillin-resistant Staphylococcus aureus assessed as reduction in microbial burden at 5 mg/ml,sc measured after 48 hrs; type: functional; design: scale not given: the % may be the effect or the level left; how it was run: as §3
[14] = Toxicity in ICR mouse infected with methicillin-resistant Staphylococcus aureus assessed as histopathological abnormalities in liver at […],sc measured after 48 hrs by H and E staining based assay; type: organism-based; details: in vivo
How it was run: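 MRSA abscess model in female ICR mice: 100 μL compound in PBS (0.5 or 5 mg/mL) injected subcutaneously at the infection site 30 min after inoculation. Major organs harvested and examined by H&E staining for systemic toxicity.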

[15] = system: Staphylococcus aureus; experiment: Antibacterial activity in ICR mouse infected with methicillin-resistant Staphylococcus aureus assessed as reduction in colony growth at 5 mg/ml,sc measured after 48 hrs; type: functional; how it was run: as §3

Row | SMILES | HC50 at 1 h [1] | MIC [2] | MIC [3] | MIC [4] | MIC [5] | selectivity ratio [6] | MIC [7] | MIC [8] | Activity [9] | Activity [10] | Activity [11] | Activity [12] | Activity [13] | Activity [14] | Activity [15]
1 | CCCCCCCCNC(=O)c1cc(NC(=O)CN(C[C@@H](N)CCCCN)C(=O)CC23CC4CC(CC(C4)C2)C3)cc(NC(=O)CN(C[C@@H](N)CCCCN)C(=O)CC23CC4CC(CC(C4)C2)C3)c1 | 125 µg/mL | 2 µg/mL (≈ 2.09 µM) | 19 µg/mL (≈ 19.8 µM) | 9 µg/mL (≈ 9.39 µM) | 4.5 µg/mL (≈ 4.7 µM) | 62.5 | 4.5 µg/mL (≈ 4.7 µM) | 9 µg/mL (≈ 9.39 µM) |  |  |  |  |  |  | 
2 | CCCCCCCCCCCC(=O)NCCNC(=O)c1cc(NC(=O)CN(C[C@@H](N)CCCCN)C(=O)CCCCCCC)cc(NC(=O)CN(C[C@@H](N)CCCCN)C(=O)CCCCCCC)c1 | > 250 µg/mL | 4.5 µg/mL (≈ 4.63 µM) | > 25 µg/mL | > 25 µg/mL | 9 µg/mL (≈ 9.26 µM) | > 55.5 | > 25 µg/mL | > 25 µg/mL |  |  |  |  |  |  | 
3 | CCCCCCCC(=O)NCCNC(=O)c1cc(NC(=O)CN(C[C@@H](N)CCCCN)C(=O)c2cccc(Cl)c2)cc(NC(=O)CN(C[C@@H](N)CCCCN)C(=O)c2cccc(Cl)c2)c1 | > 250 µg/mL | > 25 µg/mL |  | > 25 µg/mL |  |  |  |  |  |  |  |  |  |  | 
4 | CCCCCCCC(=O)NCCNC(=O)c1cc(NC(=O)CN(C[C@@H](N)CCCCN)C(=O)c2ccc(Cl)cc2)cc(NC(=O)CN(C[C@@H](N)CCCCN)C(=O)c2ccc(Cl)cc2)c1 | > 250 µg/mL | > 25 µg/mL |  | > 25 µg/mL |  |  |  |  |  |  |  |  |  |  | 
5 | CCCCCCCCCCCC(=O)NCCNC(=O)c1cc(NC(=O)CNC[C@@H](N)CCCCN)cc(NC(=O)CNC[C@@H](N)CCCCN)c1 | > 250 µg/mL | > 25 µg/mL |  | > 25 µg/mL |  |  |  |  |  |  |  |  |  |  | 
6 | O=C(O)c1cn(C2CC2)c2cc(N3CCNCC3)c(F)cc2c1=O [CIPROFLOXACIN] |  | 0.24 µg/mL (≈ 0.724 µM) | 0.45 µg/mL (≈ 1.36 µM) |  | 0.45 µg/mL (≈ 1.36 µM) |  | 0.9 µg/mL (≈ 2.72 µM) | 0.9 µg/mL (≈ 2.72 µM) | Active | Active | Active | Active | 81.1% | Toxic | 0.7 log10CFU/ml
7 | CCCCCCCC(=O)NCCNC(=O)c1cc(NC(=O)CN(C[C@@H](N)CCCCN)C(=O)Cc2cccc3ccccc23)cc(NC(=O)CN(C[C@@H](N)CCCCN)C(=O)Cc2cccc3ccccc23)c1 | > 250 µg/mL | 9 µg/mL (≈ 9.01 µM) | > 25 µg/mL | 4.5 µg/mL (≈ 4.5 µM) | 9 µg/mL (≈ 9.01 µM) | > 27.8 | > 25 µg/mL | 4.5 µg/mL (≈ 4.5 µM) |  |  |  |  |  |  | 
8 | CCCCCCCC(=O)NCCNC(=O)c1cc(NC(=O)CN(C[C@@H](N)CCCCN)C(=O)CC23CC4CC(CC(C4)C2)C3)cc(NC(=O)CN(C[C@@H](N)CCCCN)C(=O)CC23CC4CC(CC(C4)C2)C3)c1 | > 250 µg/mL | 2 µg/mL (≈ 1.97 µM) | 4.5 µg/mL (≈ 4.43 µM) | 4.5 µg/mL (≈ 4.43 µM) | 2 µg/mL (≈ 1.97 µM) | > 125 | 4.5 µg/mL (≈ 4.43 µM) | 4.5 µg/mL (≈ 4.43 µM) |  |  |  |  |  |  | 
9 | CCCCCCCC(=O)NCCNC(=O)c1cc(NC(=O)CN(C[C@@H](N)CCCCN)C(=O)CCCCC)cc(NC(=O)CN(C[C@@H](N)CCCCN)C(=O)CCCCC)c1 | > 250 µg/mL | > 25 µg/mL |  | > 25 µg/mL |  |  |  |  |  |  |  |  |  |  | 
10 | CCCCCCCCCCCC(=O)NCCNC(=O)c1cc(NC(=O)CN(C[C@@H](N)CCCCN)C(=O)CC23CC4CC(CC(C4)C2)C3)cc(NC(=O)CN(C[C@@H](N)CCCCN)C(=O)CC23CC4CC(CC(C4)C2)C3)c1 | 250 µg/mL | 4.5 µg/mL (≈ 4.2 µM) | > 25 µg/mL | > 25 µg/mL | 4.5 µg/mL (≈ 4.2 µM) | 55.5 | 4.5 µg/mL (≈ 4.2 µM) | > 25 µg/mL |  |  |  |  |  |  | 
11 | CCCCCCCCCCNC(=O)c1cc(NC(=O)CN(C[C@@H](N)CCCCN)C(=O)CC23CC4CC(CC(C4)C2)C3)cc(NC(=O)CN(C[C@@H](N)CCCCN)C(=O)CC23CC4CC(CC(C4)C2)C3)c1 | 125 µg/mL | 2 µg/mL (≈ 2.03 µM) | > 25 µg/mL | > 25 µg/mL | 9 µg/mL (≈ 9.12 µM) | 62.5 | 2 µg/mL (≈ 2.03 µM) | > 25 µg/mL |  |  |  |  |  |  | 
12 | CCCCCCCCCC(=O)NCCNC(=O)c1cc(NC(=O)CN(C[C@@H](N)CCCCN)C(=O)CC23CC4CC(CC(C4)C2)C3)cc(NC(=O)CN(C[C@@H](N)CCCCN)C(=O)CC23CC4CC(CC(C4)C2)C3)c1 | > 250 µg/mL | 1 µg/mL (≈ 0.958 µM) | 2 µg/mL (≈ 1.92 µM) | 19 µg/mL (≈ 18.2 µM) | 2 µg/mL (≈ 1.92 µM) | > 250 | 4.5 µg/mL (≈ 4.31 µM) | 4.5 µg/mL (≈ 4.31 µM) |  |  |  |  |  |  | 
13 | CCCCCCCC(=O)NCCNC(=O)c1cc(NC(=O)CN(C[C@@H](N)CCCCN)C(=O)CCCCCCC)cc(NC(=O)CN(C[C@@H](N)CCCCN)C(=O)CCCCCCC)c1 | > 250 µg/mL | 4.5 µg/mL (≈ 4.92 µM) | 4.5 µg/mL (≈ 4.92 µM) | 4.5 µg/mL (≈ 4.92 µM) | 4.5 µg/mL (≈ 4.92 µM) | > 55.5 | 4.5 µg/mL (≈ 4.92 µM) | > 25 µg/mL |  |  |  |  |  |  | 
14 | CCCCCCCC(=O)NCCNC(=O)c1cc(NC(=O)CN(C[C@@H](N)CCCCN)C(=O)c2ccc(-c3ccccc3)cc2)cc(NC(=O)CN(C[C@@H](N)CCCCN)C(=O)c2ccc(-c3ccccc3)cc2)c1 | > 250 µg/mL | 4.5 µg/mL (≈ 4.4 µM) | 4.5 µg/mL (≈ 4.4 µM) | 9 µg/mL (≈ 8.79 µM) | 4.5 µg/mL (≈ 4.4 µM) | > 55.5 | 4.5 µg/mL (≈ 4.4 µM) | > 25 µg/mL |  |  |  |  |  |  | 
15 | CCCCCCNC(=O)c1cc(NC(=O)CN(C[C@@H](N)CCCCN)C(=O)CC23CC4CC(CC(C4)C2)C3)cc(NC(=O)CN(C[C@@H](N)CCCCN)C(=O)CC23CC4CC(CC(C4)C2)C3)c1 | 125 µg/mL | 2 µg/mL (≈ 2.15 µM) | 4.5 µg/mL (≈ 4.84 µM) | 9 µg/mL (≈ 9.67 µM) | 2 µg/mL (≈ 2.15 µM) | 62.5 | 2 µg/mL (≈ 2.15 µM) | 9 µg/mL (≈ 9.67 µM) |  |  |  |  |  |  | 
